In assay [1] the target is T1, PfPRS (Plasmodium falciparum, UniProt Q8I5R7).
T1 sequence (Q8I5R7 250-746 limits assumed): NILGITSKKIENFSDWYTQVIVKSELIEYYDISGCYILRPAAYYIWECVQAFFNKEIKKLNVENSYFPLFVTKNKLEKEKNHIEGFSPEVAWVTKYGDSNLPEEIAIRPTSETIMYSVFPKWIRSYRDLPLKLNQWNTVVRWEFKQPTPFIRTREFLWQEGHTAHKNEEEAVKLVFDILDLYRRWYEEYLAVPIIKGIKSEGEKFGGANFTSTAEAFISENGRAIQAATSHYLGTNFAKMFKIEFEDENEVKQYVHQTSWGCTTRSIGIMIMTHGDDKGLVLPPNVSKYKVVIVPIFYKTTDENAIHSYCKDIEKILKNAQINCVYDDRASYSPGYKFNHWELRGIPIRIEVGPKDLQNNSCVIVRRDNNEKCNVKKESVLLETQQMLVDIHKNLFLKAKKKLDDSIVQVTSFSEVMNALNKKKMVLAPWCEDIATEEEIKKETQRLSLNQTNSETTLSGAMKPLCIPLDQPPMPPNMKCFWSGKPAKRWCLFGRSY
The assay is described as follows: Microscale thermophoresis. The conditions noted are these: for Kd: Kd-Pf. The assay is classed as binding. An outline of the steps: (§1)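 Recombinant tag-cleaved PRS (affinity, heparin and gel-filtration purified) labelled on lysines with Red-NHS 2nd-generation dye and held at 100 nM. Kd from MST; two independent replicates.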
For orientation: In MST a laser heats a spot of the sample, and binding alters the fluorescence response.

For assay [2], the target named is T1, PfPRS. The assay is described as follows: Aminoacylation activity inhibition assay. The assay is classed as biochemical.
Assay [3] addresses T2, HsPRS (Homo sapiens, UniProt P07814).
T2 sequence (P07814 1007-1512 limits assumed): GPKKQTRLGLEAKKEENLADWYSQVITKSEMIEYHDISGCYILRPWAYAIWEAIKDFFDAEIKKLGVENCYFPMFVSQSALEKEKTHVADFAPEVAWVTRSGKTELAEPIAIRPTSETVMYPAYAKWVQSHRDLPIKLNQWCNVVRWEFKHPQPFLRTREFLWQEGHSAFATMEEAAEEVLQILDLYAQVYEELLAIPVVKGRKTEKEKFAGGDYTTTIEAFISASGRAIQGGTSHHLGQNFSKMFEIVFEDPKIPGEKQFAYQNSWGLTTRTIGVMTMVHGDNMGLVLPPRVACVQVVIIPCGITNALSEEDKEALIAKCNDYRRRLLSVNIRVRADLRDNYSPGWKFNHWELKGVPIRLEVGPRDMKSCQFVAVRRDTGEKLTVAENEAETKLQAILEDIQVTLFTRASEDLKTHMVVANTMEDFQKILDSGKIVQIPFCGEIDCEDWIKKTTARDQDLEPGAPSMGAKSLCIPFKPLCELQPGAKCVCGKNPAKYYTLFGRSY
The assay is described as follows: Aminoacylation activity inhibition assay. Type of assay: biochemical.

In assay [4] the target is T1, PfPRS. Type of assay: binding. The following applies: Enzyme:Compound 1:50.
For assay [5], the target named is T2, HsPRS. The experiment in a line: Microscale thermophoresis. The assay is classed as binding. The following applies: Kd-Hs. An outline of the steps: as §1
Assay [6] addresses T2, HsPRS. Type of assay: binding.
Assay [7] concerns Plasmodium falciparum 3D7. The assay is described as follows: Asexual blood stage parasite growth inhibition. The assay is classed as cell-based. The conditions noted are these: 3D7, 48 h, read-out: Pf-EC50 (ABS), Pf 3D7, 48 h.
Setting [8] is: replicate n = 1, MST, individual replicate 1.
[9] abbreviates: replicate n = 2, MST, individual replicate 2.

Molecules are shown by their SMILES. Read-outs that look alike come from different tables or passages of the source.

Take `O=C(CC1NCCCC1O)Cn1cnc2cc(Br)c(Cl)cc2c1=O` (centres unmarked) [HFG, Halofuginone]: the “SI-Kd (Hs/Pf)” value on PfPRS [1] (Kd-Hs / Kd-Pf) was 0.7. Also, the equilibrium dissociation constant (Kd) (in general, the constant that tells how readily two partners part at equilibrium) on PfPRS [1] (setting [8]) turned out to be 74.8 nM; at PfPRS [1] (setting [9]), 72.9 nM; on HsPRS [5] (setting [8]), 42.4 nM; on HsPRS [5] (setting [9]), 61.9 nM. For the same compound, the IC50 (usually the concentration that inhibits the measured activity by half) at PfPRS [2] is 2.8 nM; against HsPRS [3], 10.9 nM. Also, the “SI-IC50 (Hs/Pf)” value at PfPRS [2] (IC50 of the human enzyme divided by that of the plasmodium enzyme) stood at 3.9. Moreover, the entries for the “PfPRS melting temperature (Tm)” value at PfPRS [4] (in presence of ATP (2 mM)), on PfPRS [4] (in presence of L-pro (2 mM)) and at PfPRS [4] (in presence of L-pro + ATP (2 mM)) were 87.7 °C, 54.7 °C and 86.6 °C, respectively. The “HsPRS ΔTm from Apo Tm” value on HsPRS [6] is 61.4 (11.6) °C. For the same compound, the “HsPRS melting temperature (Tm)” value on HsPRS [6] (enzyme + inhibitor only, no substrate, Enzyme:Compound 1:100) was 61.4 (11.6) °C. Besides, in assay [7], the EC50 (as a rule, the concentration at which the effect is half-maximal) is 0.2 nM.

The values are drawn from PMC11298890 (iScience, 2024).
